Assay results of several laboratories.
Compare with care: the assays were run in different laboratories.
Observed: cell growth or viability

Cc1c(OCC(F)(F)F)ccnc1COc1ccc(NC(=O)Nc2ccc(Cl)cc2)cc1
IC50 (L02; MTT; 72 h): > 100 µM

Cc1cc(Oc2ccc(NC(=O)c3cc(-c4cccs4)no3)cc2F)n2ncnc2n1
IC50 (L02; MTT): > 50 µM

COCCCOc1ccnc(COc2ccc(NC(=O)Nc3ccc(OC)cc3)cc2)c1C
IC50 (L02; MTT; 72 h): > 100 µM

Cc1ccc(S(=O)(=O)N(C)CC(=O)N(Cc2ccc(C3CCCCC3)cc2)c2ccc(C(=O)O)c(O)c2)cc1
IC50 (OCI-AML2): 35.9 µM

CC[C@@H](C)[C@H](N)C(=O)N1Cc2ccccc2C1
IC50 (OCI-AML2; ATP luminescence): 0.3 µM

O=C(N/N=C/c1c(O)ccc2ccccc12)c1cc(-c2ccc3ccccc3c2)n[nH]1
IC50 (WM-115; MTS; 24 h): 9.7 µM

COc1cc(C2Oc3cc([C@H]4Oc5cc(O)cc(O)c5C(=O)[C@@H]4O)ccc3OC2CO)ccc1O (some centres unmarked)
IC50 (RWPE-1; CCK-8; 72 h): > 300 µM

Cc1c(OCC(F)(F)F)ccnc1COc1ccc(NC(=O)Nc2cc(F)cc(F)c2)cc1
IC50 (L02; MTT; 72 h): > 100 µM

C=C(C)C(=O)Nc1ccc(-c2c(-c3ccc(Oc4nccc(C)n4)c(F)c3)c3c(N)ncnc3n2C)cc1
IC50 (Li-7; ATP luminescence; 96 h): > 10 µM

CO[C@H]1/C=C\C=C(/C)C(=O)NC2=C(C)C(=O)C(NCCN(C)C)=C(C[C@@H](C)C[C@H](OC)[C@H](O)[C@@H](C)/C=C(\C)[C@@H]1OC(N)=O)C2=O
IC50 (ARPE-19; MTT): > 20 µM

Nc1nc(Nc2ccc3c(c2)CC[C@@H](N2CCCC2)CC3)nn1-c1cc2c(nn1)-c1ccccc1CCC2
IC50 (OCI-AML-3; trypan blue; 72 h): 2.9 µM

COc1c(C)cnc(COc2ccc(NC(=O)Nc3ccc(Cl)c(C(F)(F)F)c3)cc2)c1C
IC50 (L02; MTT; 72 h): > 100 µM

Cc1cc(Oc2ccc(NC(=O)c3sc(-c4ccccn4)nc3C)cc2F)c2nncn2n1
IC50 (L02; MTT): > 50 µM

COC1=C2C[C@@H](C)C[C@H](OC)[C@H](O)[C@@H](C)/C=C(\C)[C@H](OC(N)=O)[C@@H](OC)/C=C\C=C(/C)C(=O)NC(=CC1=O)C2=O
IC50 (ARPE-19; MTT): 0.1 µM

COc1cccc2c1C(=O)c1c(O)c3c(c(O)c1C2=O)C[C@@](O)(C(=O)CO)C[C@@H]3O[C@H]1C[C@H](N)[C@H](O)[C@H](C)O1
IC50 (CCD-986Sk; MTT; 48 h): > 10 µg/mL

O=C(O)/C=C/c1ccc(O)cc1
IC50 (PANC-1; MTT): > 50 µM

COCCCOc1ccnc(COc2ccc(NC(=O)Nc3ccc(F)cc3)cc2)c1C
IC50 (L02; MTT; 72 h): > 100 µM

Cc1cc(Oc2ccc(NC(=O)c3cnn(-c4ccc(Cl)cc4)c3C(F)(F)F)cc2F)c2nncn2n1
IC50 (L02; MTT): > 50 µM

COc1c(C)cnc(COc2ccc(NC(=O)Nc3ccc(Cl)cc3)cc2)c1C
IC50 (L02; MTT; 72 h): > 100 µM

COc1cc(-c2ncn(/C=C\C(=O)OC(C)C)n2)cc(C(F)(F)F)c1
IC50 (OCI-AML2; 72 h): 0.017 µM

c1cnc2c(c1)ccc1cccnc12
IC50 (L02; MTT; 48 h): > 50 µM

Cc1cc(Oc2ccc(NC(=O)c3sc(-c4ccccn4)nc3C)cc2F)n2ncnc2n1
IC50 (L02; MTT): > 50 µM

COCCCOc1ccnc(COc2ccc(NC(=O)Nc3cc(F)cc(F)c3)cc2)c1C
IC50 (L02; MTT; 72 h): > 100 µM

Cc1cc(Oc2ccc(NC(=O)c3cnn(-c4ccc(Cl)cc4)c3C(F)(F)F)cc2F)n2ncnc2n1
IC50 (L02; MTT): > 50 µM

CC(C)[C@H](N)C(=O)N1CCC[C@H]1B(O)O
IC50 (OCI-AML2; ATP luminescence; 48 h): 0.08 µM

Cc1ccc2c(Cl)cc(Cl)c(O)c2n1
IC50 (L02; MTT; 48 h): > 100 µM

Cc1cc(Oc2ccc(NC(=O)c3sc(-c4ccc(F)cc4)nc3C)cc2)c2nncn2n1
IC50 (L02; MTT): > 50 µM

COc1ccnc(COc2ccc(NC(=O)Nc3ccc(Cl)cc3)cc2)c1OC
IC50 (L02; MTT; 72 h): > 100 µM

Oc1ccc(Nc2nc(-c3ccc(Cl)cc3)cs2)cc1
IC50 (WM-115; MTS; 72 h): 11.7 µM

Clc1ccnc2c1ccc1c(Cl)ccnc12
IC50 (L02; MTT; 48 h): > 50 µM

CCN1C(=O)N(c2c(F)c(OC)cc(OC)c2F)Cc2cnc3[nH]c(CN4CCOCC4)cc3c21
IC50 (Li-7; ATP luminescence; 96 h): 0.054 µM

CCn1c(=O)c(-c2ccc(-c3cncs3)cc2Cl)cc2cnc(Nc3ccc(N4CCN(C)CC4)cc3)nc21
IC50 (PANC-1; MTT; 24 h): 14.1 µM

CC(=O)c1cccc(N=Nc2c(C(=O)O)cc(O)c(O)c2O)c1
IC50 (PANC-1; MTT): 9.2 µM

O=c1[nH]cc(F)c(=O)[nH]1
IC50 (human Lymphocyte; 72 h): 18 µM

COc1ccc(C(=O)O[C@@H]2CN3Cc4c(cc5c(c4OC)OCO5)[C@@]24C=C[C@H](OC)C[C@@H]34)cc1OC
IC50 (PANC-1; WST-1): 2.3 µM
